Test results: ChEMBL document CHEMBL3046488, “Synthesis of 3-(4-Bromobenzyl)-5-(aryl methylene)-5H-furan-2-ones and their activity as inhibitors of the photosynthetic electron transport chain” (2007)
Activity calls are given as the source filed them. No cut-off for these calls is given here.

Assays:
Spinacia oleracea [1] = assay: (§1) In vitro inhibition of basal rate of photosynthetic electron transport (Hill reaction) in active intact chloroplast thylakoid membrane of Spinacia oleracea (spinach) leaves assessed as light-driven ferricyanide reduction at 10 uM measured at 24 degC at 30 secs intervals for 10 min (reference value: 100 +/-3.1%); design: scale not given: the % may be the effect or the level left
Spinacia oleracea [2] = assay: as §1, with “at 5” for “at 10”; design: scale not given: the % may be the effect or the level left
[3] = tested on: Auxenochlorella protothecoides; assay: In vivo inhibition of photosynthetic activity in intact Auxenochlorella protothecoides ATCC 30411 cells assessed as light-driven oxygen evolution rate at 100 uM measured at 24 degC every 15 sec upto 8 min by polarographic analysis in presence of 0.001% Triton X-100 (reference value: 100 +/-5.1%); format: functional; design: scale not given: the % may be the effect or the level left
[4] = tested on: Auxenochlorella protothecoides; assay: In vivo inhibition of photosynthetic activity in intact Auxenochlorella protothecoides ATCC 30411 cells assessed as light-driven oxygen evolution rate at 100 uM measured at 24 degC every 15 sec upto 8 min by polarographic analysis in absence of detergent (reference value: 100 +/-5.9%); format: functional; design: scale not given: the % may be the effect or the level left
Spinacia oleracea [5] = assay: In vitro inhibition of uncoupled electron transport in active intact chloroplast thylakoid membrane of Spinacia oleracea (spinach) leaves assessed as light-driven ferricyanide reduction at 10 uM measured at 24 degC at 30 secs intervals for 10 min (reference value: 100 +/-4.1%); design: scale not given: the % may be the effect or the level left
Spinacia oleracea [6] = assay: In vitro inhibition of phosphorylating electron transport in active intact chloroplast thylakoid membrane of Spinacia oleracea (spinach) leaves assessed as light-driven ferricyanide reduction at 10 uM measured at 24 degC at 30 secs intervals for 10 min (reference value: 100 +/-3.8%); design: scale not given: the % may be the effect or the level left
Spinacia oleracea [7] = assay: (§2) In vitro inhibition of basal rate of photosynthetic electron transport (Hill reaction) in active intact chloroplast thylakoid membrane of Spinacia oleracea (spinach) leaves assessed as inhibition of light-driven ferricyanide reduction at >10 uM measured at 24 degC at 30 secs intervals for 10 min
[8] = tested on: Auxenochlorella protothecoides; assay: In vivo inhibition of photosynthetic activity in intact Auxenochlorella protothecoides ATCC 30411 cells assessed as light-driven oxygen evolution rate at 10 uM measured at 24 degC every 15 sec upto 8 min by polarographic analysis in presence of 0.001% Triton X-100 (reference value: 100 +/-5.1%); format: functional; design: scale not given: the % may be the effect or the level left
[9] = tested on: Auxenochlorella protothecoides; assay: In vivo inhibition of photosynthetic activity in intact Auxenochlorella protothecoides ATCC 30411 cells assessed as light-driven oxygen evolution rate at 10 uM measured at 24 degC every 15 sec upto 8 min by polarographic analysis in absence of detergent (reference value: 100 +/-5.9%); format: functional; design: scale not given: the % may be the effect or the level left
Spinacia oleracea [10] = assay: as §2, with “10” for “>10”, “min in presence of 0.25 to 1 mM uncoupler, NH4Cl” for “min”
Procedure, shortened: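 A fixed compound concentration was tested in the spinach thylakoid ferricyanide-reduction assay at increasing NH4Cl (uncoupler) levels. Activity is expressed as % of untreated samples containing the same amount of uncoupler, mean ± SE over at least six replications from two independent experiments.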

Structure (SMILES) | Activity (Spinacia oleracea [1]) | Activity (Spinacia oleracea [2]) | also measured
O=C1OC(=Cc2cccc([N+](=O)[O-])c2)C=C1Cc1ccc(Br)cc1 | 66.9% | 72.6% | 
CN(C)c1ccc(C=C2C=C(Cc3ccc(Br)cc3)C(=O)O2)c(Cl)c1 | 91% | 94.7% | 
COc1cc(OC)c(/C=C2\C=C(Cc3ccc(Br)cc3)C(=O)O2)c(OC)c1 | 79.9% | 84.2% | 
Cc1cccc(/C=C2\C=C(Cc3ccc(Br)cc3)C(=O)O2)c1 | 69.7% | 72.8% | 
COc1ccc(OC)c(/C=C2\C=C(Cc3ccc(Br)cc3)C(=O)O2)c1 | 71% | 94.1% | 
CN(C)C(=O)Nc1ccc(Cl)c(Cl)c1 [DCMU] | 4.9% | 6.8% | Activity [3]: 20.7%; Activity [8]: 32.2%; Activity [4]: 38.5%; Activity [9]: 49.9%
O=C1O/C(=C\c2ccc3c(c2)OCO3)C=C1Cc1ccc(Br)cc1 | 91% | 91.1% | 

Second part, led by results:

Activity (Spinacia oleracea [1]) | Activity (Spinacia oleracea [2]) | Structure (SMILES) | also measured
48.8% | 71.7% | O=C1OC(=Cc2ccc(C(F)(F)F)cc2)C=C1Cc1ccc(Br)cc1 | Activity [3]: 89.5%; Activity [4]: 94.5%; Activity (Spinacia oleracea [5]): 79.8%; Activity (Spinacia oleracea [6]): 52.1%; inhibition (Spinacia oleracea [7]): inactive
89.4% | 94.1% | O=C1OC(=Cc2ccc(Cl)cc2)C=C1Cc1ccc(Br)cc1 | 
68.5% | 74% | O=C1OC(=Cc2ccc(F)cc2)C=C1Cc1ccc(Br)cc1 | 
92% | 95.4% | O=C1OC(=Cc2ccc(Br)cc2)C=C1Cc1ccc(Br)cc1 | 
101% | 100% | N#Cc1ccc(C=C2C=C(Cc3ccc(Br)cc3)C(=O)O2)cc1 | 
42.9% | 54.1% | O=C1OC(=Cc2ccccc2)C=C1Cc1ccc(Br)cc1 | Activity [3]: 74.2%; Activity [4]: 82.6%; inhibition (Spinacia oleracea [10]): inactive; Activity (Spinacia oleracea [5]): 95.6%; Activity (Spinacia oleracea [6]): 47.9%; inhibition (Spinacia oleracea [7]): inactive
